Measurements pooled from the literature.
Each line is one published result; the experiments were not run side by side.
Cell line: DU-145
Read-out: cell growth or viability

S=C([S][Au-][P+](CCCCCC[P+]([Au-][S]C(=S)n1cccn1)(c1ccccc1)c1ccccc1)(c1ccccc1)c1ccccc1)n1cccn1 gave a GI50 of 1.31 µM.
COc1cc2c(cc1O)CCN(Cc1cc(Cl)c(OC)c(OC)c1)C2 has a GI50 of 0.9 µM (WST-1; 96 h).
The GI50 of COc1ccc(C(=O)/C=C/c2cccc3ccccc23)cc1S(N)(=O)=O is reported as 2.8 µM (SRB; 48 h).
With COc1cc2c(cc1O)CCN(C(=O)c1cc(OC)c(OC)c(OC)c1)C2 the GI50 was 0.921 µM (WST-1; 96 h).
The GI50 of CCOc1cc(CN2CCc3cc(OS(N)(=O)=O)c(OC)cc3C2)cc(OCC)c1OCC is reported as 8.5 µM (WST-1; 96 h).
For COc1ccc(C(=O)/C=C/c2ccccc2Br)cc1S(N)(=O)=O, the GI50 was 3.3 µM (SRB; 48 h).
CCOc1c(OC)cc(CN2CCc3cc(OS(N)(=O)=O)c(OC)cc3C2)cc1OC gave a GI50 of 0.1 µM (WST-1; 96 h).
The GI50 of COc1cccc(Oc2ccccc2NC(=O)CNC(=O)c2cccc3ccccc23)c1 is reported as 0.708 µM (SRB; 48 h).
For COc1cc2c(cc1OS(N)(=O)=O)CCN(Cc1ccc(OC)c(OC)c1OC)C2, the GI50 was 17 µM (WST-1; 96 h).
COc1cc(-c2ccc(-c3ccc(C(=N)N)nc3)s2)cc(OC)c1OC gave a GI50 of 3.45 µM.
COc1ccc(C(=O)/C=C/c2c(F)cccc2Cl)cc1S(N)(=O)=O gave a GI50 of 3.3 µM (SRB; 48 h).
COc1cc2c(cc1O)CCN(Cc1cccc(NS(C)(=O)=O)c1)C2 gave a GI50 of greater than 100 µM (WST-1; 96 h).
COc1ccc(C(=O)/C=C/c2cccc(Br)c2)cc1S(N)(=O)=O has a GI50 of 3.6 µM (SRB; 48 h).
COc1cc2c(cc1OS(N)(=O)=O)CCN(Cc1cc(Cl)c(OC)c(OC)c1)C2 gave a GI50 of 0.04 µM (WST-1; 96 h).
The GI50 of COc1ccc(C(=O)/C=C/c2cccc(Cl)c2)cc1S(N)(=O)=O is reported as 3.6 µM (SRB; 48 h).
COc1cc2c(cc1O)CCN(Cc1cccc(OC)c1OC)C2 gave a GI50 of greater than 100 µM (WST-1; 96 h).
COc1ccccc1/C=C/C(=O)c1ccc(OC)c(S(N)(=O)=O)c1 gave a GI50 of 3.2 µM (SRB; 48 h).
COc1cc2c(cc1O)CCN(S(=O)(=O)c1ccccc1OC)C2 gave a GI50 of greater than 100 µM (WST-1; 96 h).
With CC(=O)O[C@H]1C(=O)[C@@]2(C)[C@H]([C@H](OC(=O)c3ccccc3)[C@]3(O)C[C@H](OC(=O)[C@H](O)[C@@H](NC(=O)c4ccccc4)c4ccccc4)C(C)=C1C3(C)C)[C@]1(OC(C)=O)CO[C@@H]1C[C@@H]2O the GI50 was 0.004 µM (WST-1; 96 h).
